The record followed here is ChEMBL document CHEMBL2429834, “Potent histone deacetylase inhibitors derived from 4-(aminomethyl)-N-hydroxybenzamide with high selectivity for the HDAC6 isoform” (J Med Chem, 2013).

Some results are limits rather than exact numbers.

In series [1] the target is T1, Protein deacetylase HDAC6 (Homo sapiens, UniProt Q9UBN7).
T1 sequence (Q9UBN7 whole entry): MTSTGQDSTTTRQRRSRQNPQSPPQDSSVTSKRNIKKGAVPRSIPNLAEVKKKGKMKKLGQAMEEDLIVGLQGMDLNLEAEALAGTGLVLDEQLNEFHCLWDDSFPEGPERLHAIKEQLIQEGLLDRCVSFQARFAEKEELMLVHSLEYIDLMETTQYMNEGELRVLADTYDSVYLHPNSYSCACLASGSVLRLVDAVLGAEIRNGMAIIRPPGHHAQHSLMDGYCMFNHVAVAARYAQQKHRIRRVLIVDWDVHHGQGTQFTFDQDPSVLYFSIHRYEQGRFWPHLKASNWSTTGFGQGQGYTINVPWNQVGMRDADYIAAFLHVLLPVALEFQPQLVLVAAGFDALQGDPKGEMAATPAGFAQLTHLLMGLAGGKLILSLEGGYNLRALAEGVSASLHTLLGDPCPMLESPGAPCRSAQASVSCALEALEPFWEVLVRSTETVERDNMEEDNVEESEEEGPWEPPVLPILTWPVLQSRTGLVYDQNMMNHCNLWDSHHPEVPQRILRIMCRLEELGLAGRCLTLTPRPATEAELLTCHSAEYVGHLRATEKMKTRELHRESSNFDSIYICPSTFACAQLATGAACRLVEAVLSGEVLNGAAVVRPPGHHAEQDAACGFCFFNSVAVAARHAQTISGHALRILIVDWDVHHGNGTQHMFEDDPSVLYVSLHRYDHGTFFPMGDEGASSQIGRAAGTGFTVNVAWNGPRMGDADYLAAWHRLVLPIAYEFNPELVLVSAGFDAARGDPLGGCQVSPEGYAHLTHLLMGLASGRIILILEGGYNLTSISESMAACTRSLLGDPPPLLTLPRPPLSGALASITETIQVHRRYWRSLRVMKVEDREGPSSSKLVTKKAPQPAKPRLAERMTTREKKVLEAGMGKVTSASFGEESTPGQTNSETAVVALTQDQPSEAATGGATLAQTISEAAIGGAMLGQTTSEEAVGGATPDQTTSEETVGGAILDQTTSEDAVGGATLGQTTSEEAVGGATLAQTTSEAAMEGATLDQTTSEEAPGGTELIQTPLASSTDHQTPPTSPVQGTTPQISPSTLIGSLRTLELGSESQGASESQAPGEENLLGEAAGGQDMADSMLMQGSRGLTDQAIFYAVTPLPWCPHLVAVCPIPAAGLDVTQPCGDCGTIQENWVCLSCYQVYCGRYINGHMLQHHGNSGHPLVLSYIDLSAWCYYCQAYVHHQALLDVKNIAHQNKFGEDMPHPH
The series is described as follows: Inhibition of HDAC6 in human HeLa cells using acetyl tubulin as substrate assessed as Ac-tubulin accumulation in cytosol after 6 hrs by immunofluorescence assay.

Series [2] deals with T2, Protein deacetylase HDAC6 (Homo sapiens) (UniProt Q9UBN7).
T2 sequence (whole entry): T1 sequence (Q9UBN7 whole entry)
The series is described as follows: Inhibition of HDAC6 in human HeLa cells using acetyl tubulin as substrate assessed as Ac-Lys accumulation in nuclear histones at 20 uM after 24 hrs by immunofluorescence assay relative to control.

In a further series the target is T3, Histone deacetylase 7 (Homo sapiens, UniProt Q8WUI4).
T3 sequence (Q8WUI4 whole entry): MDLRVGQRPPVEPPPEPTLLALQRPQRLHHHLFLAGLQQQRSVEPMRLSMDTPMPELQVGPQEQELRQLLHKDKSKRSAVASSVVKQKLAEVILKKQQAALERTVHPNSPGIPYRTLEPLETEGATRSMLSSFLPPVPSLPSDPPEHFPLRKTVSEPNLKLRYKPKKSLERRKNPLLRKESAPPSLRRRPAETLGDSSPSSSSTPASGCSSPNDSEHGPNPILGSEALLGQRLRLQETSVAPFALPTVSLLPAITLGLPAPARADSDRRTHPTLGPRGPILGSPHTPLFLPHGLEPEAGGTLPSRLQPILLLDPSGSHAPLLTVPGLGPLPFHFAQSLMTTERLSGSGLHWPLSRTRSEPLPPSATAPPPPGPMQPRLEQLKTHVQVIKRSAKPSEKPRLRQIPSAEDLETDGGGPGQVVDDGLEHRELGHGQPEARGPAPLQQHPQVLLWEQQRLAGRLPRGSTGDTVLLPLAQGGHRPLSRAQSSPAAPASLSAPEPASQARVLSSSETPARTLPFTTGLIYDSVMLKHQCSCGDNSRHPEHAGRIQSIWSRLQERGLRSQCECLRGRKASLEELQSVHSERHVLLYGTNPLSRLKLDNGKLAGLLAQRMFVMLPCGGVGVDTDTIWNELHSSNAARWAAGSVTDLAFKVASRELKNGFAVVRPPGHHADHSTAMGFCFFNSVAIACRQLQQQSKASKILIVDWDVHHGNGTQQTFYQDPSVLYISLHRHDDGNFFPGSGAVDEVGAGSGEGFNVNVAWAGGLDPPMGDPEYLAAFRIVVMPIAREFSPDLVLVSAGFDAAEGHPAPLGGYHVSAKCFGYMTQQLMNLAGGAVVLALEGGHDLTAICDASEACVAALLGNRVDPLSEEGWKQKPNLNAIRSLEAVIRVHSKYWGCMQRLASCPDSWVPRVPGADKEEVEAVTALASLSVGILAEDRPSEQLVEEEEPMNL
Put plainly: Inhibition of N-terminal GST-tagged recombinant human HDAC7 (518) expressed in baculovirus using acetyl-Lys(trifluoroacetyl)-AMC as substrate after 1 hr by fluorescence plate reader analysis.

The next series addresses Histone deacetylase 3 (Homo sapiens, UniProt O15379). The series is described as follows: Inhibition of full length C-terminal His6x-tagged recombinant human HDAC3 expressed in baculovirus using Arg-His-Lys-Lys (Ac) as substrate after 2 hrs by fluorescence plate reader analysis.
A short description of series [3]: Kinetic solubility of the compound in potassium phosphate buffer at pH 6.8 by turbidometric analysis. It counts as physicochemical. The conditions noted are these: read-out: Kinetic_solubility.
A short description of series [4]: Selectivity ratio of IC50 for HDAC1/2 in human HeLa cell nuclear extract to IC50 for N-terminal GST-tagged recombinant HDAC6 (unknown origin). The class given is cell-based. The essentials:
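HDAC6 leg: 1 nM GST-HDAC6 with 8 μM Ac-Arg-Gly-Lys(Ac)-AMC. Nuclear-extract leg: 30 μg/mL HeLa nuclear extract (mainly HDAC1/2) with 20 μM of the same substrate in 50 mM Tris-Cl, 137 mM NaCl, 2.7 mM KCl, 1 mM MgCl2, pH 8.0.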

The target in a further series is Histone deacetylase 5 (Homo sapiens, UniProt Q9UQL6). Put plainly: Inhibition of C-terminal His6x-tagged recombinant human HDAC5 (657 to 1123) expressed in baculovirus using acetyl-Lys(trifluoroacetyl)-AMC as substrate after 1 hr by fluorescence plate reader analysis.
Chain of Histone deacetylase 5 (Q9UQL6 whole entry): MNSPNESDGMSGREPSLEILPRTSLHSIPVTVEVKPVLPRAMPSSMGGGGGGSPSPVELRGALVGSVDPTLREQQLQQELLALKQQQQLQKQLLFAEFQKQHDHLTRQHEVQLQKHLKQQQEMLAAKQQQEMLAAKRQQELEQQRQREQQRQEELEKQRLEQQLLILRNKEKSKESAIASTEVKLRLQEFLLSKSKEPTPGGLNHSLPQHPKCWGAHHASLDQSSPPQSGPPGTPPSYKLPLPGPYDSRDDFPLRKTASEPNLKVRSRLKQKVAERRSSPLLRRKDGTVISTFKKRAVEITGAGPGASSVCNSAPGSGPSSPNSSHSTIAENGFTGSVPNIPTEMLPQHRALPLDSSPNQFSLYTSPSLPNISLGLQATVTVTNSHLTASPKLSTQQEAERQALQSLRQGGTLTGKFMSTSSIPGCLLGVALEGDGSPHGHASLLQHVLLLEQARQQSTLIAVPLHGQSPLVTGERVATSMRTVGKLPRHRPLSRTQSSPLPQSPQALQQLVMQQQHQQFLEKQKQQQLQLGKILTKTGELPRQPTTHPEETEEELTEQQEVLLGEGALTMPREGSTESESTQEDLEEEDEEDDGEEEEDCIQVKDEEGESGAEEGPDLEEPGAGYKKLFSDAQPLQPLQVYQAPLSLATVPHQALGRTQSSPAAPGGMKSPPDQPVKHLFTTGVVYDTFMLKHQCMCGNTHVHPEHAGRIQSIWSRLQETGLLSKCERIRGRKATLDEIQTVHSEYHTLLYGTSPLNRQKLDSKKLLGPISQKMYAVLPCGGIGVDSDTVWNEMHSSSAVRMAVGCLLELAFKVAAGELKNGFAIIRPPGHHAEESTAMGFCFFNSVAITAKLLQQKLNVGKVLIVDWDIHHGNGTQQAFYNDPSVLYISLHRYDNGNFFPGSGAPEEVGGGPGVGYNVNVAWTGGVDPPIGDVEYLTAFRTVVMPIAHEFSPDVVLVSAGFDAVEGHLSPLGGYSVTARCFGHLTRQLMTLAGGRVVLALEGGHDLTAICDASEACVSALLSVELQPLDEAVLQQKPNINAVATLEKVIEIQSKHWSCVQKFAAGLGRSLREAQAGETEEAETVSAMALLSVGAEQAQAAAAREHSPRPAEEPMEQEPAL
For a further series, the target named is Histone deacetylase 2 (Homo sapiens, UniProt Q92769). The series is described as follows: Inhibition of full length C-terminal His6x-tagged recombinant human HDAC2 expressed in baculovirus using Arg-His-Lys-Lys (Ac) as substrate after 2 hrs by fluorescence plate reader analysis.
Chain of Histone deacetylase 2 (Q92769 whole entry): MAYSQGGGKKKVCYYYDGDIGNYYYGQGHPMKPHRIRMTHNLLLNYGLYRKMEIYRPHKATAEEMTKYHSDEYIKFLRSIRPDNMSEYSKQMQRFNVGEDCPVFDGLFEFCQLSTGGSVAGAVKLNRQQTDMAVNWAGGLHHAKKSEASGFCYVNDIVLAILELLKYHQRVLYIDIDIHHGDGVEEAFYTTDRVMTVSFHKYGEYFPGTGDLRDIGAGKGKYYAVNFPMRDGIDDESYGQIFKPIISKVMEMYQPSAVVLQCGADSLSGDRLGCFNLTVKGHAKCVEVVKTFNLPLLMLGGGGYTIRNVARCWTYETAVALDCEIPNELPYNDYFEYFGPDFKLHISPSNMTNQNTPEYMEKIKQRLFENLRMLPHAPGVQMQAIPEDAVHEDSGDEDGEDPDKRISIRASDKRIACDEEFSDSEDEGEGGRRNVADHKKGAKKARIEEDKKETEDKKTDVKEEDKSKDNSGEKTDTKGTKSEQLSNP

Chain of Histone deacetylase 3 (O15379 whole entry): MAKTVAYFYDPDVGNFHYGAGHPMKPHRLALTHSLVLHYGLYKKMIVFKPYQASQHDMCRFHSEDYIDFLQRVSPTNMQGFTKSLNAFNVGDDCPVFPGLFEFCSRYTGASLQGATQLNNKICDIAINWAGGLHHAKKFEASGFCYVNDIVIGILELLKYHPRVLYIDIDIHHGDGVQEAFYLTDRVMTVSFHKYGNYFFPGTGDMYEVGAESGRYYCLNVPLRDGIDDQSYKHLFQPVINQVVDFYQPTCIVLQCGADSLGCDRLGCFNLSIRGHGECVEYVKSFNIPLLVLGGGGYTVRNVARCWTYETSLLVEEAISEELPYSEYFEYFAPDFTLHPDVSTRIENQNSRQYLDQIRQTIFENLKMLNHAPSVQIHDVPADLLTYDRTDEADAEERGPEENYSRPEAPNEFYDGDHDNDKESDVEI

By IC50 is commonly meant the point on the concentration scale where inhibition reaches its midpoint. What is called inhibition is the share of the control response that was lost under treatment. Consider `Cn1cccc1C(=O)N1Cc2ccc(C(=O)NO)cc2C1`, for which the IC50 in series [1] is 0.34 µM; at Histone deacetylase 7, over 50 µM; at Histone deacetylase 3, over 50 µM; on Histone deacetylase 5, over 50 µM; on Histone deacetylase 2, over 50 µM. For the same compound, the inhibition in series [2] is under 20%. For the same compound, the solubility kinetic in series [3] was over 200 µM. In series [4], the Ratio IC50 was 690.
For `CC(C)(C)C(=O)N1CCc2cc(C(=O)NO)ccc2C1`, the IC50 in series [1] was 0.43 µM; on Histone deacetylase 7 it was over 50 µM; on Histone deacetylase 3 it was over 50 µM; at Histone deacetylase 5, over 50 µM; on Histone deacetylase 2 it was over 50 µM. The inhibition in series [2] was under 20%. In series [3], the solubility kinetic was over 200 µM. The Ratio IC50 in series [4] stood at 1500.
`Cn1cccc1C(=O)N1CCCc2cc(C(=O)NO)ccc2C1`: the half-inhibitory concentration (IC50) is 1.48 µM in series [1]; over 50 µM at Histone deacetylase 7; over 50 µM at Histone deacetylase 3; over 50 µM at Histone deacetylase 5; over 50 µM at Histone deacetylase 2. In addition, the inhibition in series [2] is under 20%. For the same compound, the solubility kinetic in series [3] is over 200 µM. Moreover, the Ratio IC50 in series [4] was over 380.
Take `CC(C)(C)C(=O)N1Cc2ccc(C(=O)NO)cc2C1`: the IC50 is 0.56 µM in series [1]; over 50 µM on Histone deacetylase 7; over 50 µM on Histone deacetylase 3; over 50 µM on Histone deacetylase 5; over 50 µM at Histone deacetylase 2. Further, in series [2], the inhibition is under 20%. The solubility kinetic in series [3] was over 200 µM. Besides, the Ratio IC50 in series [4] is 340.
With `Cn1cccc1C(=O)NCc1ccc(C(=O)NO)cc1`, the IC50 worked out at 0.46 µM in series [1]; 4.6 µM at Histone deacetylase 7; 4.5 µM at Histone deacetylase 3; 3.3 µM at Histone deacetylase 5; 16 µM on Histone deacetylase 2. Also, in series [2], the inhibition is under 20%. In addition, the solubility kinetic in series [3] is over 200 µM. Also, in series [4], the Ratio IC50 turned out to be 115.
For the compound `Cn1cccc1C(=O)N1CCc2cc(C(=O)NO)ccc2C1`, the 50% inhibitory concentration (IC50) in series [1] was 0.21 µM; on Histone deacetylase 7, over 50 µM; on Histone deacetylase 3, 46 µM; at Histone deacetylase 5, over 50 µM; at Histone deacetylase 2, over 50 µM. Further, the inhibition in series [2] was under 20%. The solubility kinetic in series [3] is over 200 µM. Moreover, the Ratio IC50 in series [4] came to 500.
